Among the data in ChEMBL document CHEMBL1153722, “Design, synthesis, and characterization of peptide-based rab geranylgeranyl transferase inhibitors” (J Med Chem, 2009) are IC50 and inhibition values, retold here.

The structures appear in SMILES notation. Square brackets hold non-standard residues; d marks the D form. Peptide text beside a SMILES is read from it. * marks the point of attachment. Hydrocinnamoyl = O=C(CCc1ccccc1)*; pGlu = O=C1CC[C@@H](C(=O)O)N1; Ac6c = NC1(C(=O)O)CCCCC1; Morpholide = C1CN(*)CCO1

Target in the first assay: not listed separately
Briefly: Inhibition of rat recombinant Rab geranylgeranyltransferase iin presence of canine Rab7 and rat REP1 by NBD-FPP based continuous fluorimetric assay. The method, boiled down:
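Continuous fluorometric assay in 96/384-well format: 3 μM Rab7, 3 μM REP1, 9 μM NBD-FPP and 400 nM RabGGTase, with or without inhibitor. IC50 was calculated from three independent measurements.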
Consider `O=C(CNC(=O)c1csc(-c2cccnc2)n1)N[C@@H](Cc1ccccc1)C(=O)N[C@@H](Cc1cn(C(c2ccccc2)(c2ccccc2)c2ccccc2)cn1)C(=O)O`, for which the IC50 came to 37 µM.

On to `O=C(CNC(=O)c1coc(-c2ccccc2)n1)N[C@@H](Cc1ccccc1)C(=O)N[C@@H](Cc1cn(Cc2ccccc2)cn1)C(=O)O`, for which the IC50 was over 50 µM.

On to `CCCCCCCCCCCOc1ccc(C(=O)N[C@@H](Cc2c[nH]cn2)C(=O)N[C@@H](Cc2c[nH]cn2)C(=O)N[C@@H](Cc2c[nH]cn2)C(=O)N(C)CCc2ccccn2)cc1`, for which the IC50 was 12.1 µM.

Take `CCCCCCCCCCC(=O)N[C@@H](Cc1c[nH]cn1)C(=O)N[C@@H](Cc1c[nH]cn1)C(=O)N[C@@H](Cc1ccc(O)cc1)C(=O)NCCCCN`: the half-maximal inhibitory concentration (IC50) worked out at 5.2 µM.

With `CN(C(=O)[C@@H](Cc1c[nH]cn1)NC(=O)OCc1ccccc1OCc1ccccc1)[C@H](CN[C@@H](Cc1ccccc1)C(=O)O)Cc1ccc(O)cc1`, the concentration for half-maximal inhibition (IC50) is 15.6 µM.

For the compound `CCCCCc1ccc(CCC(=O)N[C@H](Cc2c[nH]cn2)C(=O)N(C)[C@H](CN[C@@H](Cc2ccccc2)C(=O)O)Cc2ccccc2)cc1`, the IC50 was found to be 19 µM.

For `CC(C)(C)OC(=O)n1cnc(C[C@H](NC(=O)[C@H](Cc2ccccc2)NC(=O)CNC(=O)c2coc(-c3ccccc3)n2)C(=O)O)c1`, the IC50 was over 50 µM.

For the compound `O=C(CNC(=O)[C@H](Cc1c[nH]cn1)NC(=O)c1coc(-c2ccccc2)n1)N[C@@H](Cc1c[nH]cn1)C(=O)O`, the IC50 is over 50 µM.

As for `CCCCC(=O)N[C@@H](Cc1c[nH]cn1)C(=O)N[C@@H](Cc1ccccc1)C(=O)N[C@@H](Cc1ccc(O)cc1)CN(C)CCc1ccccn1`, the IC50 is over 100 µM.

As for `CCCCCCCCCCCCCCC(=O)N[C@@H](Cc1c[nH]cn1)C(=O)N[C@@H](Cc1ccccc1)C(=O)N[C@@H](Cc1ccc(O)cc1)CN(C)CCc1ccccn1`, the IC50 stood at 26 µM.

Regarding `O=C(CNC(=O)[C@H](Cc1cn(C(c2ccccc2)(c2ccccc2)c2ccccc2)cn1)NC(=O)c1coc(-c2ccccc2)n1)N[C@@H](Cc1ccccc1)C(=O)O`, the IC50 is 30 µM.

As for `CCCCCc1ccc(CCC(=O)N[C@H](Cc2ccc(O)cc2)C(=O)N[C@@H](Cc2ccc(O)cc2)C(=O)N[C@@H](C[Si]2(C)CCCCC2)C(=O)O)cc1`, the IC50 came to 19.1 µM.

In the case of `O=C(CNC(=O)c1coc(-c2ccccc2)n1)N[C@@H](Cc1ccccc1)C(=O)N[C@@H](Cc1c[nH]cn1)C(=O)O`, the IC50 stood at 45 µM.

The next assay is filed under the species Rattus norvegicus. The experiment in a line: Inhibition of rat recombinant Rab geranylgeranyltransferase at 100 uM in presence of canine Rab7 and rat REP1 NBD-FPP based continuous fluorimetric assay. The method, boiled down: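 Continuous fluorometric assay in 96/384-well format: 3 μM Rab7, 3 μM REP1, 9 μM NBD-FPP and 400 nM RabGGTase, with or without inhibitor. […] IC50 was calculated from three independent measurements.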
As to `CCC/C=C\c1ccccc1/C=C/C(=O)N[C@H](Cc1ccc(O)cc1)C(=O)N(C)[C@@H](Cc1ccc(OC)cc1)C(=O)N(C)[C@@H](Cc1ccccc1)C(=O)OCc1cnc(C)s1`, the inhibition was found to be 97%.

On to `CCC(C)OC(=O)[C@H](CCC(N)=O)NC(=O)[C@H](Cc1ccccc1)NC(=O)[C@@H](NC(=O)/C=C/c1ccccc1)[C@@H](C)O` (some centres undefined), for which the inhibition amounted to 87%.

For the compound `O=C(CNC(=O)c1coc(-c2ccccc2)n1)NCC(=O)N[C@@H](Cc1cn(C(c2ccccc2)(c2ccccc2)c2ccccc2)cn1)C(=O)Nc1ccc(F)cc1F`, the inhibition was 6%.

For the compound `O=C(N[C@@H](Cc1c[nH]cn1)C(=O)N[C@@H](Cc1ccc(O)cc1)C(=O)N[C@@H](Cc1ccccc1)C(=O)O)OCc1ccccc1OCc1ccccc1`, the inhibition amounted to 15%.

For the compound `O=C(CNC(=O)[C@H](Cc1ccc(O)cc1)NC(=O)c1coc(-c2ccccc2)n1)N[C@@H](Cc1c[nH]c2ccccc12)C(=O)O`, the inhibition worked out at 59%.

As to `O=C(CCc1ccccc1)N[C@@H](CO)C(=O)N[C@@H](Cc1ccccc1)C(=O)N[C@@H](CO)C(=O)Nc1ccc(F)cc1F`, the inhibition was determined as 96%.

As for `O=C(CCc1ccc(-c2ccccc2)cc1)N[C@H](Cc1cnc[nH]1)C(=O)N[C@@H](Cc1ccc(O)cc1)C(=O)N[C@@H](Cc1ccccc1)C(=O)O`, the inhibition was found to be 48%.

With `NC(=O)CC[C@H](NC(=O)[C@H](Cc1ccccc1)NC(=O)[C@H](CO)NC(=O)CCc1ccccc1)C(N)=O` (Hydrocinnamoyl-Ser-Phe-Gln-NH2), the inhibition was 106%.

Take `COC(=O)[C@H](Cc1ccc(O)cc1)NC(=O)CCNC(=O)[C@H](Cc1c[nH]cn1)NC(=O)OCc1ccccc1`: the inhibition was found to be 72%.

Take `CCCCCCCCCCC(=O)N[C@@H](Cc1c[nH]cn1)C(=O)N[C@@H](Cc1c[nH]cn1)C(=O)N[C@@H](CO)C(=O)NOC(C)(C)C`: the inhibition worked out at 52%.

Consider `O=C(CCc1ccccc1)N[C@@H](CO)C(=O)N[C@@H](Cc1ccccc1)C(=O)N[C@@H](CO)C(=O)N1CCOCC1` (Hydrocinnamoyl-Ser-Phe-Ser-Morpholide), for which the inhibition turned out to be 94%.

Regarding `CC(C)C[C@H](NC(=O)[C@H](CO)NC(=O)[C@H](Cc1ccccc1)NC(=O)CCc1ccccc1)C(N)=O`, the inhibition came to 100%.

On to `O=C(CNC(=O)c1coc(-c2ccccc2)n1)N[C@@H](Cc1cn(C(c2ccccc2)(c2ccccc2)c2ccccc2)cn1)C(=O)N[C@@H](Cc1ccccc1)C(=O)O`, for which the inhibition is 77%.

Take `CC(C)C[C@H](NC(=O)[C@H](CO)NC(=O)[C@H](Cc1ccccc1)NC(=O)c1ccc(-c2ccccc2)cc1)C(=O)OCCCl`: the inhibition came out at 53%.

As to `COC(=O)NNC(=O)[C@H](CCC(=O)O)NC(=O)[C@H](NC(=O)[C@@H]1CCCN1C(=O)c1ccc([N+](=O)[O-])c(NC(C)=O)c1)C(C)C`, the inhibition was found to be 101%.

For the compound `COC(=O)[C@H](Cc1ccccc1)NC(=O)[C@H](CC(C)C)NC(=O)[C@@H]1CCCN1C(=O)/C=C/c1ccccc1`, the inhibition is 79%.

As for `O=C(CNC(=O)[C@H](Cc1ccccc1)NC(=O)c1coc(-c2ccccc2)n1)N[C@@H](CO)C(=O)Nc1cncs1`, the inhibition stood at 116%.

For `CC(C)[C@H](NC(=O)c1coc(-c2ccccc2)n1)C(=O)NCC(=O)N[C@@H](Cc1ccc(O)cc1)C(=O)Nc1ccc(F)cc1F`, the inhibition came to 102%.

Regarding `CC[C@H](C)[C@H](NC(=O)CCc1ccc(F)cc1)C(=O)N[C@@H](C)C(=O)N[C@@H](CCC(N)=O)C(=O)Nc1cccc(Br)n1`, the inhibition came to 92%.

For the compound `CCCCCCCCCCCCCCCC(=O)N[C@@H](Cc1ccc(O)cc1)C(=O)N[C@@H](Cc1ccc(O)cc1)C(=O)N[C@@H](Cc1ccc(O)cc1)C(=O)Nc1ccc(F)cc1F`, the inhibition stood at 82%.

`COC(=O)[C@H](CCC(N)=O)NC(=O)[C@H](Cc1ccccc1)NC(=O)CNC(=O)CCc1ccccc1` (Hydrocinnamoyl-Gly-Phe-Gln-OMe): the inhibition came to 92%.

For the compound `O=C(CNC(=O)c1coc(-c2ccccc2)n1)N[C@@H](Cc1cn(C(c2ccccc2)(c2ccccc2)c2ccccc2)cn1)C(=O)N[C@@H](Cc1cn(C(c2ccccc2)(c2ccccc2)c2ccccc2)cn1)C(=O)O`, the inhibition amounted to 91%.

In the case of `CCCCCCCCCCCC(=O)N[C@@H](Cc1c[nH]cn1)C(=O)N[C@@H](Cc1c[nH]cn1)C(=O)N[C@@H](CO)C(=O)NCC(O)CO` (some centres undefined), the inhibition turned out to be 63%.

Take `C=CCCCCCCCCCOC(=O)[C@H](CO)NC(=O)CNC(=O)[C@H](Cc1ccccc1)NC(=O)c1coc(-c2ccccc2)n1`: the inhibition is 5%.

For the compound `C=CCOC(=O)[C@H](Cc1cn(C(c2ccccc2)(c2ccccc2)c2ccccc2)cn1)NC(=O)[C@H](Cc1ccccc1)NC(=O)CNC(=O)c1csc(-c2cccs2)n1`, the inhibition was determined as 136%.

On to `COC(=O)C1(NC(=O)[C@H](CCCCN)NC(=O)[C@H](CC(C)C)NC(=O)[C@@H]2CCC(=O)N2)CCCCC1` ([pGlu]LK[Ac6c]-OMe), for which the inhibition stood at 98%.

Consider `CN(C(=O)[C@@H](Cc1c[nH]cn1)NC(=O)OCc1ccccc1)[C@@H](Cc1ccc(O)cc1)C(=O)N[C@@H](Cc1ccccc1)C(=O)O`, for which the inhibition was found to be 34%.

As for `O=C(N[C@H](Cc1ccc(O)cc1)C(=O)N[C@@H](Cc1ccc(O)cc1)C(=O)N[C@@H](Cc1ccc(O)cc1)C(=O)O)OCc1ccccc1`, the inhibition turned out to be 42%.

As for `CCCCCCCCCCCOc1ccc(C(=O)N[C@@H](Cc2cnc[nH]2)C(=O)N[C@@H](Cc2ccc(O)cc2)C(=O)N[C@@H](Cc2ccccc2)C(=O)NCC(O)CO)cc1` (some centres undefined), the inhibition was found to be 93%.

Turning to `COc1ccc(C[C@@H](C(=O)N(C)[C@@H](Cc2ccccc2)C(=O)OCC(=O)O)N(C)C(=O)[C@@H](Cc2ccc(O)cc2)NC(=O)CCc2ccccc2)cc1`, the inhibition came to 47%.

Regarding `CCCCCCCCCCC(=O)N[C@@H](Cc1c[nH]cn1)C(=O)N[C@@H](Cc1c[nH]cn1)C(=O)N[C@@H](CO)C(=O)NCCCCN`, the inhibition was 75%.

Regarding `O=C(CCc1ccc(F)cc1)N[C@@H](Cc1ccc(O)cc1)C(=O)NCC(=O)N[C@@H](Cc1ccc(O)cc1)C(=O)NC1CCCCC1`, the inhibition is 88%.

For the compound `C[C@H](NC(=O)/C=C/c1ccc(F)cc1)C(=O)NCC(=O)N[C@@H](Cc1ccc(O)cc1)C(=O)O`, the inhibition turned out to be 76%.

With `NC(=O)CC[C@H](NC(=O)[C@H](Cc1ccccc1)NC(=O)CNC(=O)CCc1ccccc1)C(=O)N1CCOCC1` (Hydrocinnamoyl-Gly-Phe-Gln-Morpholide), the inhibition amounted to 89%.

As for `CC(C)C[C@H](NC(=O)[C@H](CO)NC(=O)[C@H](Cc1ccccc1)NC(=O)CCc1ccccc1)C(=O)O`, the inhibition worked out at 80%.

As for `NC(=O)CC[C@H](NC(=O)[C@H](Cc1ccccc1)NC(=O)[C@H](CO)NC(=O)CCc1ccccc1)C(=O)Nc1ccc(F)cc1`, the inhibition was 88%.

As for `COC(=O)[C@H](CC(C)C)NC(=O)[C@H](COC(C)(C)C)NC(=O)[C@H](Cc1ccccc1)NC(=O)/C=C/c1ccc(F)cc1`, the inhibition was 57%.

Consider `CCCCCCCCCCC(=O)N[C@@H](Cc1c[nH]cn1)C(=O)N[C@@H](Cc1cnc[nH]1)C(=O)N[C@@H](Cc1ccc(O)cc1)C(=O)OCCN`, for which the inhibition worked out at 97%.

`C[C@@H](NC(=O)CCc1ccccc1)C(=O)N[C@@H](Cc1ccccc1)C(=O)N[C@@H](CCC(=O)O)C(=O)Nc1cccc(Br)n1`: the inhibition came out at 100%.

As for `CN(CCc1ccccn1)C(=O)[C@H](Cc1ccc(O)cc1)NC(=O)CCNC(=O)[C@H](Cc1c[nH]cn1)NC(=O)OCc1ccccc1`, the inhibition was found to be 78%.

As for `CCCCCCCCCCCOc1ccc(C(=O)N[C@@H](Cc2c[nH]cn2)C(=O)N[C@@H](Cc2ccc(O)cc2)C(=O)N[C@@H](Cc2ccccc2)C(=O)Nc2nccs2)cc1`, the inhibition is 76%.
